ChEMBL document CHEMBL3227917, “Structure-activity relationships of dimeric Catharanthus alkaloids. 2. Experimental antitumor activities of N-substituted deacetylvinblastine amide (vindesine) sulfates” (J Med Chem, 1979)

How the values were obtained:
[1] = Antitumor activity against mouse Gardner lymphosarcoma allografted in C3H mouse assessed as tumor growth inhibition at 0.05 mg/kg, ip administered daily for 8 to 10 days; format: functional; conditions: route intraperitoneal, read-out: TGI
Outline: (§1)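 Gardner lymphosarcoma in C3H mice; sulfate salts unless noted, given ip daily for 8–10 days, treatment starting 8 days after tumor implantation. Tumor growth inhibition scored as –, 0–25%; +, 26–50%; ++, 51–75%; +++, 76–100%; T, lethal to ≥5 of 10 animals per group. Average of one or more tests.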

[2] = Antitumor activity against mouse Gardner lymphosarcoma allografted in C3H mouse assessed as tumor growth inhibition at 0.10 mg/kg, ip administered daily for 8 to 10 days; format: functional; conditions: route intraperitoneal, read-out: TGI; outline: as §1
[3] = Antitumor activity against mouse Gardner lymphosarcoma allografted in C3H mouse assessed as tumor growth inhibition at 0.20 mg/kg, ip administered daily for 8 to 10 days; format: functional; conditions: route intraperitoneal, read-out: TGI; outline: as §1
[4] = Antitumor activity against mouse Gardner lymphosarcoma allografted in C3H mouse assessed as tumor growth inhibition at 0.30 mg/kg, ip administered daily for 8 to 10 days; format: functional; conditions: route intraperitoneal, read-out: TGI; outline: as §1
[5] = Antitumor activity against mouse Gardner lymphosarcoma allografted in C3H mouse assessed as tumor growth inhibition at 0.40 mg/kg, ip administered daily for 8 to 10 days; format: functional; conditions: route intraperitoneal, read-out: TGI; outline: as §1
Mus musculus [6] = assay: Toxicity in C3H mouse allografted with mouse Gardner lymphosarcoma assessed as lethality at 0.5 mg/kg, ip administered daily for 8 to 10 days; format: organism-based; design: dose 0.5 mg/kg, route intraperitoneal; conditions: in vivo
Outline: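 Tumor-bearing mice given sulfate salts ip daily for 8–10 days; values are the average of one or more tests. Toxic means lethal to ≥5 of 10 animals per group.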

[7] = Antitumor activity against mouse Ridgway osteogenic sarcoma allografted in AKR mouse assessed as tumor growth inhibition at 0.05 mg/kg, ip administered daily for 8 to 10 days compound treatment commenced 8 days after tumor implantation; format: functional; conditions: route intraperitoneal, read-out: TGI
[8] = Antitumor activity against mouse Ridgway osteogenic sarcoma allografted in AKR mouse assessed as tumor growth inhibition at 0.10 mg/kg, ip administered daily for 8 to 10 days compound treatment commenced 8 days after tumor implantation; format: functional; conditions: route intraperitoneal, read-out: TGI
[9] = Antitumor activity against mouse Ridgway osteogenic sarcoma allografted in AKR mouse assessed as tumor growth inhibition at 0.20 mg/kg, ip administered daily for 8 to 10 days compound treatment commenced 8 days after tumor implantation; format: functional; conditions: route intraperitoneal, read-out: TGI
[10] = Antitumor activity against mouse Ridgway osteogenic sarcoma allografted in AKR mouse assessed as tumor growth inhibition at 0.30 mg/kg, ip administered daily for 8 to 10 days compound treatment commenced 8 days after tumor implantation; format: functional; conditions: route intraperitoneal, read-out: TGI
[11] = Antitumor activity against mouse Ridgway osteogenic sarcoma allografted in AKR mouse assessed as tumor growth inhibition at 0.40 mg/kg, ip administered daily for 8 to 10 days compound treatment commenced 8 days after tumor implantation; format: functional; conditions: route intraperitoneal, read-out: TGI
[12] = Antitumor activity against mouse P1534 cells allografted in DBA2 mouse assessed as tumor growth inhibition at 0.25 mg/kg, ip administered daily for 8 to 10 days; format: functional; conditions: route intraperitoneal, read-out: TGI
Outline: (§2)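 P1534(J) leukemia implanted sc in DBA2 mice; sulfate salts dosed ip daily for 8–10 days. Growth inhibition scored –, 0–25%; +, 26–50%; ++, 51–75%; +++, 76–100%; T, lethal to ≥5 of 10 animals per group. Average of one or more tests.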

CHO [13] = assay: Mitotic arrest in CHO cells assessed as increase in cell accumulation at 0.02 ug/ml; format: functional, Cricetulus griseus
Outline: (§3)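 Chinese hamster ovary cells in tissue culture, scored for mitotic arrest as increase in cells in mitotic arrest over control: +++, 40–50%; ++, 15–40%; +, 10–15%; ±, 7–10%; –, 3–7%. Cytotoxicity noted separately.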

CHO [14] = assay: Mitotic arrest in CHO cells assessed as increase in cell accumulation at 0.002 ug/ml; format: functional, Cricetulus griseus; outline: as §3
Mus musculus [15] = assay: Toxicity in mouse assessed as body weight at 0.5 mg/kg, ip administered twice per week for 4 weeks, then three doses per week for 3 weeks and finally six doses per week for 2 weeks measured at week 9 (reference value: 18.5 +/- 0.5 gms); conditions: in vivo
B16 [16] = assay: Antitumor activity against mouse B16 cells allografted in C57BL/6 mouse assessed as prolongation of host survival at 0.60 mg/kg, ip administered on days 1,5 and 9; format: functional; conditions: route intraperitoneal
Outline: (§4)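 B16 melanoma cells (10⁶ inoculum) implanted ip in C57BL/6 mice; groups of 10. Sulfate salts unless noted, given ip on days 1, 5 and 9. Single test. Survival prolongation is expressed as percent versus controls, with survivors counted on day 60. Toxic means deaths of ≥5 of 10 animals before the first control death.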

B16 [17] = assay: Antitumor activity against mouse B16 cells allografted in C57BL/6 mouse assessed as prolongation of host survival at 0.90 mg/kg, ip administered on days 1,5 and 9; format: functional; conditions: route intraperitoneal; outline: as §4
B16 [18] = assay: Antitumor activity against mouse B16 cells allografted in C57BL/6 mouse assessed as prolongation of host survival at 1.20 mg/kg, ip administered on days 1,5 and 9; format: functional; conditions: route intraperitoneal; outline: as §4
[19] = Antitumor activity against mouse P1534 cells allografted in DBA2 mouse assessed as tumor growth inhibition at 0.20 mg/kg, ip administered daily for 8 to 10 days; format: functional; conditions: route intraperitoneal, read-out: TGI; outline: as §2
[20] = Antitumor activity against mouse P1534 cells allografted in DBA2 mouse assessed as tumor growth inhibition at 0.30 mg/kg, ip administered daily for 8 to 10 days; format: functional; conditions: route intraperitoneal, read-out: TGI; outline: as §2
Mus musculus [21] = assay: Toxicity in DBA2 mouse allografted with mouse P1534 cells at 0.40 mg/kg, ip administered daily for 8 to 10 days; format: organism-based; design: dose 0.4 mg/kg, route intraperitoneal; conditions: in vivo, 0.4 mg/kg; outline: as §2
[22] = Toxicity in iv dosed mouse assessed as lethality; format: organism-based; conditions: in vivo
P388/VCR [23] = assay: Antitumor activity against mouse P388/VCR cells allografted in CD2F1 mouse assessed as increase in host lifespan at 1.08 mg/kg, ip administered on days 1, 5 and 9; format: functional; conditions: route intraperitoneal
Outline: (§5)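 Groups of eight male CD2F1 mice bearing P388 leukemia, run at NCI. Sulfate salts given ip on days 1, 5 and 9. Read-out is percent increase in lifespan.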

P388/S [24] = assay: Antitumor activity against mouse P388/S cells allografted in CD2F1 mouse assessed as increase in host lifespan at 1.80 mg/kg, ip administered on days 1, 5 and 9; format: functional; conditions: dose 1.8 mg/kg; route intraperitoneal
Outline: (§6)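 Groups of eight male CD2F1 mice, tested at the NCI. Compounds were given as sulfate salts, dosed in mg/kg ip on days 1, 5 and 9. Activity was read as percent increase in lifespan against the leukemia line.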

P388/S [25] = assay: Antitumor activity against mouse P388/S cells allografted in CD2F1 mouse assessed as increase in host lifespan at 1.08 mg/kg, ip administered on days 1, 5 and 9; format: functional; conditions: route intraperitoneal; outline: as §5
P388/S [26] = assay: Antitumor activity against mouse P388/S cells allografted in CD2F1 mouse assessed as increase in host lifespan at 0.648 mg/kg, ip administered on days 1, 5 and 9; format: functional; conditions: route intraperitoneal; outline: as §5
P388/VCR [27] = assay: Antitumor activity against mouse P388/VCR cells allografted in CD2F1 mouse assessed as increase in host lifespan at 1.80 mg/kg, ip administered on days 1, 5 and 9; format: functional; conditions: dose 1.8 mg/kg; route intraperitoneal; outline: as §6
P388/VCR [28] = assay: Antitumor activity against mouse P388/VCR cells allografted in CD2F1 mouse assessed as increase in host lifespan at 0.648 mg/kg, ip administered on days 1, 5 and 9; format: functional; conditions: route intraperitoneal; outline: as §5
P388/VCR [29] = assay: Antitumor activity against mouse P388/VCR cells allografted in B6D2F1 mouse assessed as increase in host lifespan at 1.20 mg/kg, ip administered on days 1, 5 and 9; format: functional; conditions: dose 1.2 mg/kg; route intraperitoneal
Outline: (§7)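 P388/VCR leukemia in groups of 10 B6D2F1 mice, run at Lilly using the cell strain received from NCI. Sulfate salts given ip on days 1, 5 and 9. Read-out is percent increase in lifespan.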

P388/VCR [30] = assay: Antitumor activity against mouse P388/VCR cells allografted in B6D2F1 mouse assessed as increase in host lifespan at 0.90 mg/kg, ip administered on days 1, 5 and 9; format: functional; conditions: dose 0.9 mg/kg; route intraperitoneal; outline: as §7
P388/VCR [31] = assay: Antitumor activity against mouse P388/VCR cells allografted in B6D2F1 mouse assessed as increase in host lifespan at 0.60 mg/kg, ip administered on days 1, 5 and 9; format: functional; conditions: dose 0.6 mg/kg; route intraperitoneal; outline: as §7
Mus musculus [32] = assay: Toxicity in CD2F1 mouse allografted with mouse P388/S cells at 3.00 mg/kg, ip administered on days 1, 5 and 9; format: organism-based; design: dose 3 mg/kg, route intraperitoneal; conditions: in vivo
Mus musculus [33] = assay: Toxicity in CD2F1 mouse allografted with mouse P388/VCR cells at 3.00 mg/kg, ip administered on days 1, 5 and 9; format: organism-based; design: dose 3 mg/kg, route intraperitoneal; conditions: in vivo
[34] = Antitumor activity against mouse P388/VCR/I/63 cells allografted in Dublin-CDF1 mouse assessed as day of host death at 2.0 mg/kg, ip administered on days 1, 5 and 9 (reference value: 10 days); format: functional; conditions: route intraperitoneal
[35] = Antitumor activity against mouse P388/VCR/I/63 cells allografted in Dublin-CDF1 mouse assessed as increase in host lifespan at 2.0 mg/kg, ip administered on days 1, 5 and 9; format: functional; conditions: route intraperitoneal
Mus musculus [36] = assay: Toxicity in mouse assessed as body weight at 0.5 mg/kg, ip administered twice per week for 4 weeks, then three doses per week for 3 weeks and finally six doses per week for 2 weeks measured during 9-weeks (reference value: 18.5 +/- 0.5 gms); format: organism-based; design: dose 0.5 mg/kg, route intraperitoneal; conditions: in vivo, 1512 h

Structure (SMILES): CC[C@]1(O)C[C@H]2CN(CCc3c([nH]c4ccccc34)[C@@](C(=O)OC)(c3cc4c(cc3OC)N(C)[C@H]3[C@@](O)(C(=O)NC)[C@H](O)[C@]5(CC)C=CCN6CC[C@]43[C@@H]65)C2)C1.O=S(=O)(O)O
- inhibition in vivo at 0.05 mg/kg [1]: 0%
- inhibition in vivo at 0.1 mg/kg [2]: 0%
- inhibition in vivo at 0.2 mg/kg [3]: 76%
- inhibition in vivo at 0.3 mg/kg [4]: 76%
- inhibition in vivo at 0.4 mg/kg [5]: 76%
- Activity (Mus musculus [6]): Toxic
- inhibition in vivo at 0.05 mg/kg [7]: 0%
- inhibition in vivo at 0.1 mg/kg [8]: 0%
- inhibition in vivo at 0.2 mg/kg [9]: 51%
- inhibition in vivo at 0.3 mg/kg [10]: 76%
- inhibition in vivo at 0.4 mg/kg [11]: 76%
- inhibition in vivo at 0.25 mg/kg [12]: 76%
- Activity (CHO [13]): 15%
- Activity (CHO [14]): 3%
- Activity (Mus musculus [15]): 24.6 g

Structure (SMILES): CC[C@]1(O)C[C@@H]2CN(CCc3c([nH]c4ccccc34)[C@@](C(=O)OC)(c3cc4c(cc3OC)N(C)[C@H]3[C@@](O)(C(N)=O)[C@H](O)[C@]5(CC)C=CCN6CC[C@]43[C@@H]65)C2)C1.O=S(=O)(O)O [VINDESINE SULFATE]
- inhibition in vivo at 0.05 mg/kg [1]: 0%
- inhibition in vivo at 0.1 mg/kg [2]: 51%
- inhibition in vivo at 0.2 mg/kg [3]: 76%
- inhibition in vivo at 0.3 mg/kg [4]: 76%
- inhibition in vivo at 0.4 mg/kg [5]: 76%
- Activity (Mus musculus [6]): Toxic
- inhibition in vivo at 0.05 mg/kg [7]: 0%
- inhibition in vivo at 0.1 mg/kg [8]: 0%
- inhibition in vivo at 0.2 mg/kg [9]: 51%
- inhibition in vivo at 0.3 mg/kg [10]: 76%
- inhibition in vivo at 0.4 mg/kg [11]: 76%
- survival at 0.6 mg/kg (B16 [16]): 117%
- survival at 0.9 mg/kg (B16 [17]): 144%
- survival at 1.2 mg/kg (B16 [18]): 155%
- inhibition in vivo at 0.2 mg/kg [19]: 51%
- inhibition in vivo at 0.25 mg/kg [12]: 76%
- inhibition in vivo at 0.3 mg/kg [20]: 76%
- Activity (Mus musculus [21]): Toxic
- LD50 [22]: 6.3 mg/kg
- Activity (P388/VCR [23]): 0%
- Activity (P388/S [24]): 138%
- Activity (P388/S [25]): 129%
- Activity (P388/S [26]): 96%
- Activity (P388/VCR [27]): -8%
- Activity (P388/VCR [28]): 4%
- Activity (P388/VCR [29]): 3%
- Activity (P388/VCR [30]): 5%
- Activity (P388/VCR [31]): 0%
- Activity (Mus musculus [32]): Toxic
- Activity (Mus musculus [33]): Toxic
- Activity [34]: 20 days
- Activity [35]: 100%
- Activity (CHO [13]): 15%
- Activity (CHO [14]): 10%
- Activity (Mus musculus [36]): 34.9 g
